One may read the inhibition as the percentage by which the read-out fell short of the control. Low values mean a weak effect, high ones a strong effect. The term IC50 denotes the concentration that gives 50% inhibition. Low readings indicate higher potency, high ones lower potency.

The record followed here is ChEMBL document CHEMBL1157352, “Potent, Plasmodium-selective farnesyltransferase inhibitors that arrest the growth of malaria parasites: structure-activity relationships of ethylenediamine-analogue scaffolds and homology model validation” (J Med Chem, 2008).

Test [1] relates to Plasmodium falciparum. The test can be described thus: Antimalarial activity in Plasmodium falciparum 3D7 infected erythrocytes as [3H]hypoxanthine uptake. Format: functional. As to conditions: 3D7, 72 h, read-out: ED50 (the source's name). The method, boiled down: (§1)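 Parasites kept per Trager–Jensen in RPMI-1640 with 2 mM L-glutamine, 25 mM HEPES, 33 mM NaHCO3, gentamicin, 20% heat-inactivated human A+ plasma. Compound in DMSO added to culture at 0.5% parasitemia and hematocrit; 37 °C, 5% CO2/5% O2/90% N2, 48 h. [8-3H]hypoxanthine (0.3 µCi) added for a further 24 h, then harvested and scintillation-counted. Uninfected-RBC background subtracted; DMSO vehicle taken as 100% growth. ED50 by linear regression.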

The test system of test [2] is Plasmodium falciparum. As to the kind of experiment: Inhibition of Plasmodium falciparum PFT at 5 nM.
Test [3] concerns Plasmodium falciparum. As to the kind of experiment: Inhibition of Plasmodium falciparum PFT at 50 nM.
Test [4] has as its system Plasmodium falciparum. As to the kind of experiment: Antimalarial activity in Plasmodium falciparum K1 infected erythrocytes by [3H]hypoxanthine uptake. The settings on record: K1, 72 h, read-out: ED50 (the source's name). It counts as functional. The method, boiled down: as §1
A short description of test [5]: Inhibition of rat PFT by scintillation proximity assay. On the technique in general: Scintillation proximity formats need no separation of bound from free tracer.
Test [6] is described as follows: Inhibition of Plasmodium falciparum PFT.
Test [7] in a line: Selectivity for Plasmodium falciparum PFT over rat PFT.

Turning to `Cn1cnc(S(=O)(=O)N(CCN(Cc2cncn2C)c2ccc(C#N)cc2)Cc2ccsc2)c1`, the EC50 was 0.15 µM with Plasmodium falciparum [1] and 0.24 µM in the test with Plasmodium falciparum [4]. The inhibition in the test with Plasmodium falciparum [2] was found to be 91%; in the test with Plasmodium falciparum [3], 100%.
For `Cn1cnc(S(=O)(=O)N(Cc2ccsc2)[C@@H]2CC[C@@H](N(Cc3cncn3C)c3ccc(C#N)cc3)C2)c1` (racemic), the EC50 in the test with Plasmodium falciparum [1] turned out to be 1.5 µM; with Plasmodium falciparum [4] it was 1.2 µM. In the test on Plasmodium falciparum [3], this molecule had an inhibition of 56%.
On to `Cn1cnc(S(=O)(=O)N(CC2CCN(C(=O)OC(C)(C)C)CC2)CC(C)(C)N(Cc2cncn2C)c2ccc(C#N)cc2)c1`, for which the IC50 in test [5] is 0.15 µM; in test [6], 0.0011 µM. This molecule also yielded an inhibition with Plasmodium falciparum [3] of 87%. Also, the Selectivity ratio in test [7] is 136.
In the case of `Cc1ccccc1CN([C@@H]1CCC[C@@H]1N(Cc1cncn1C)c1ccc(C#N)cc1)S(=O)(=O)c1cn(C)cn1` (racemic), the EC50 in the test on Plasmodium falciparum [1] and in the test with Plasmodium falciparum [4] was 2.8 µM in each case. The inhibition in the test on Plasmodium falciparum [2] was 16%; in the test with Plasmodium falciparum [3], 17%.
For `Cn1cnc(S(=O)(=O)N(CC2CCN(c3ncccn3)CC2)CC(C)(C)N(Cc2cncn2C)c2ccc(C#N)cc2)c1`, the inhibition amounted to 93% with Plasmodium falciparum [2] and 100% with Plasmodium falciparum [3].
Turning to `Cn1cnc(S(=O)(=O)N(Cc2ccccc2)[C@H]2CC[C@H](N(Cc3cncn3C)c3ccc(C#N)cc3)CC2)c1`, in the test on Plasmodium falciparum [3], the inhibition was 73%.
In the test on Plasmodium falciparum [3], `Cn1cnc(S(=O)(=O)N(Cc2ccccc2)[C@H]2CC[C@@H](N(Cc3cncn3C)c3ccc(C#N)cc3)CC2)c1` registered an inhibition of 23%. The EC50 in the test on Plasmodium falciparum [4] was 2.75 µM.
Take `Cn1cnc(S(=O)(=O)N(Cc2ccsc2)[C@H]2CCC[C@@H]2N(Cc2cncn2C)c2ccc(C#N)cc2)c1` (racemic): the EC50 with Plasmodium falciparum [1] and in the test with Plasmodium falciparum [4] was 2.7 µM in each case. For the same molecule, the inhibition was 11% in the test on Plasmodium falciparum [2] and 57% with Plasmodium falciparum [3].
As for `Cn1cnc(S(=O)(=O)N(Cc2ccccc2)[C@@H]2CC[C@@H](N(Cc3cncn3C)c3ccc(C#N)cc3)C2)c1` (racemic), the values for the EC50 in the test with Plasmodium falciparum [1] and with Plasmodium falciparum [4] were 0.34 µM and 0.145 µM, respectively. Moreover, the inhibition was found to be 65% with Plasmodium falciparum [2] and 93% in the test with Plasmodium falciparum [3].
With `Cn1cnc(S(=O)(=O)N(Cc2ccsc2)CC(C)(C)N(Cc2cncn2C)c2ccc(C#N)cc2)c1`, the EC50 with Plasmodium falciparum [1] was determined as 2.45 µM. This molecule registered an inhibition in the test on Plasmodium falciparum [3] of 70%.
`Cn1cnc(S(=O)(=O)N(CCN(Cc2cncn2C)c2ccc(C#N)cc2)CC2CCN(c3ncccn3)CC2)c1`: the inhibition with Plasmodium falciparum [2] is 74%; with Plasmodium falciparum [3], 96%.
As for `Cc1ccccc1CN([C@H]1CC[C@@H](N(Cc2cncn2C)c2ccc(C#N)cc2)C1)S(=O)(=O)c1cn(C)cn1` (racemic), the EC50 was determined as 2.4 µM with Plasmodium falciparum [1] and 2.6 µM in the test on Plasmodium falciparum [4]. Further, the inhibition in the test on Plasmodium falciparum [3] was determined as 24%.
As for `Cn1cnc(S(=O)(=O)N(CC2CCN(C(=O)OC(C)(C)C)CC2)[C@H]2CCC[C@@H]2N(Cc2cncn2C)c2ccc(C#N)cc2)c1` (racemic), in the test with Plasmodium falciparum [1], the EC50 is 2.65 µM. The results for the IC50 in test [5] and in test [6] were > 1 µM and 0.01 µM, respectively. Further, the inhibition worked out at 41% in the test on Plasmodium falciparum [2] and 82% with Plasmodium falciparum [3]. Moreover, in test [7], the Selectivity ratio was > 100.
As for `Cn1cnc(S(=O)(=O)N(CC2CCN(c3ncccn3)CC2)[C@H]2CCC[C@@H]2N(Cc2cncn2C)c2ccc(C#N)cc2)c1` (racemic), the EC50 in the test on Plasmodium falciparum [1] was determined as 2.6 µM; in the test on Plasmodium falciparum [4], 0.75 µM. The inhibition with Plasmodium falciparum [2] was 12%; in the test with Plasmodium falciparum [3], 28%.
For `Cn1cnc(S(=O)(=O)N(CC2CCN(C(=O)OC(C)(C)C)CC2)[C@H]2CC[C@@H](N(Cc3cncn3C)c3ccc(C#N)cc3)C2)c1` (racemic), the values for the EC50 in the test with Plasmodium falciparum [1] and with Plasmodium falciparum [4] were 0.3 µM and 0.125 µM, respectively. The values for the inhibition in the test on Plasmodium falciparum [2] and with Plasmodium falciparum [3] were 33% and 83%, respectively.
`Cn1cnc(S(=O)(=O)N(CC2CCN(C(=O)OC(C)(C)C)CC2)[C@H]2CC[C@H](N(Cc3cncn3C)c3ccc(C#N)cc3)CC2)c1`: the inhibition in the test on Plasmodium falciparum [3] was found to be 0%. Besides, the EC50 in the test with Plasmodium falciparum [4] is 1.2 µM.
For the molecule `Cn1cnc(S(=O)(=O)N(Cc2ccccc2)[C@H]2CC[C@@H](N(Cc3cncn3C)c3ccc(C#N)cc3)C2)c1` (racemic), the EC50 with Plasmodium falciparum [1] was 0.7 µM. Further, the inhibition in the test with Plasmodium falciparum [2] turned out to be 4%; with Plasmodium falciparum [3], 40%.
Regarding `Cn1cnc(S(=O)(=O)N(CCN(Cc2cncn2C)c2ccc(C#N)cc2)CC2CCN(C(=O)OC(C)(C)C)CC2)c1`, the IC50 in test [5] is 0.14 µM. The inhibition with Plasmodium falciparum [2] was 81%; in the test with Plasmodium falciparum [3], 96%. In test [7], the Selectivity ratio is 117.
Turning to `Cc1ccccc1CN(CCCN(Cc1cncn1C)c1ccc(C#N)cc1)S(=O)(=O)c1cn(C)cn1`, the inhibition in the test with Plasmodium falciparum [2] came out at 24%; in the test on Plasmodium falciparum [3] it was 76%.
In the case of `Cn1cnc(S(=O)(=O)N(CCCN(Cc2cncn2C)c2ccc(C#N)cc2)Cc2ccsc2)c1`, the inhibition in the test on Plasmodium falciparum [2] turned out to be 18%; in the test with Plasmodium falciparum [3] it was 73%.
With `Cn1cnc(S(=O)(=O)N(CC2CCN(C(=O)OC(C)(C)C)CC2)[C@@H]2CCC[C@@H]2N(Cc2cncn2C)c2ccc(C#N)cc2)c1` (racemic), the results for the IC50 in test [5] and in test [6] were > 1 µM and 0.35 µM, respectively. Besides, the inhibition in the test on Plasmodium falciparum [2] came out at 3%; in the test on Plasmodium falciparum [3] it was 2%. Besides, the EC50 with Plasmodium falciparum [4] turned out to be 1.25 µM. For the same molecule, the Selectivity ratio in test [7] is > 2.9.
For `Cn1cnc(S(=O)(=O)N(CC2CCN(c3ncccn3)CC2)[C@@H]2CC[C@@H](N(Cc3cncn3C)c3ccc(C#N)cc3)C2)c1` (racemic), the EC50 is 2.6 µM in the test with Plasmodium falciparum [1] and 1.5 µM with Plasmodium falciparum [4]. Moreover, the inhibition in the test on Plasmodium falciparum [3] came to 38%.
For `Cn1cnc(S(=O)(=O)N(Cc2ccccc2)CC(C)(C)N(Cc2cncn2C)c2ccc(C#N)cc2)c1`, the inhibition in the test with Plasmodium falciparum [2] worked out at 88%; in the test with Plasmodium falciparum [3] it was 100%.
Molecule `Cn1cnc(S(=O)(=O)N(CC2CCN(C(=O)OC(C)(C)C)CC2)[C@H]2CC[C@@H](N(Cc3cncn3C)c3ccc(C#N)cc3)CC2)c1` had an inhibition with Plasmodium falciparum [3] of 0%. Moreover, the EC50 in the test with Plasmodium falciparum [4] turned out to be 0.65 µM.
With `Cn1cnc(S(=O)(=O)N(CC2CCN(c3ncccn3)CC2)[C@@H]2CCC[C@@H]2N(Cc2cncn2C)c2ccc(C#N)cc2)c1` (racemic), the results for the EC50 with Plasmodium falciparum [1] and with Plasmodium falciparum [4] were 3 µM and 2.5 µM, respectively. Also, the values for the inhibition with Plasmodium falciparum [2] and in the test with Plasmodium falciparum [3] were 10% and 0%, respectively.
Take `Cn1cnc(S(=O)(=O)N(Cc2ccccc2)[C@@H]2CCC[C@@H]2N(Cc2cncn2C)c2ccc(C#N)cc2)c1` (racemic): the EC50 with Plasmodium falciparum [1] was > 5 µM. The inhibition in the test with Plasmodium falciparum [2] and in the test with Plasmodium falciparum [3] was 0% throughout.
Take `Cn1cnc(S(=O)(=O)N(Cc2ccsc2)[C@H]2CC[C@@H](N(Cc3cncn3C)c3ccc(C#N)cc3)C2)c1` (racemic): the EC50 in the test on Plasmodium falciparum [1] is 2.4 µM; in the test on Plasmodium falciparum [4] it was 2.5 µM. Further, the inhibition in the test on Plasmodium falciparum [3] was 15%.
For the molecule `Cn1cnc(S(=O)(=O)N(Cc2ccsc2)[C@@H]2CCC[C@@H]2N(Cc2cncn2C)c2ccc(C#N)cc2)c1` (racemic), the EC50 in the test on Plasmodium falciparum [1] was > 5 µM; in the test with Plasmodium falciparum [4], 4.2 µM. Further, the inhibition in the test on Plasmodium falciparum [2] was 0%; in the test on Plasmodium falciparum [3] it was 9%.
Regarding `Cc1ccccc1CN([C@H]1CCC[C@@H]1N(Cc1cncn1C)c1ccc(C#N)cc1)S(=O)(=O)c1cn(C)cn1` (racemic), the EC50 was found to be 3 µM with Plasmodium falciparum [1] and 3.2 µM in the test on Plasmodium falciparum [4]. For the same molecule, the inhibition in the test on Plasmodium falciparum [2] stood at 12%; in the test with Plasmodium falciparum [3] it was 35%.
As to `Cc1ccccc1CN(CC(C)(C)N(Cc1cncn1C)c1ccc(C#N)cc1)S(=O)(=O)c1cn(C)cn1`, the inhibition is 91% in the test on Plasmodium falciparum [2] and 98% in the test with Plasmodium falciparum [3].
Turning to `Cc1ccccc1CN([C@@H]1CC[C@@H](N(Cc2cncn2C)c2ccc(C#N)cc2)C1)S(=O)(=O)c1cn(C)cn1` (racemic), the EC50 in the test with Plasmodium falciparum [1] stood at 2.4 µM; with Plasmodium falciparum [4], 2.2 µM. For the same molecule, the inhibition in the test on Plasmodium falciparum [3] amounted to 33%.
For the molecule `Cn1cnc(S(=O)(=O)N(CCN(Cc2cncn2C)c2ccc(C#N)cc2)Cc2ccccc2)c1`, the inhibition in the test with Plasmodium falciparum [2] is 86%; with Plasmodium falciparum [3], 98%.
Take `Cn1cnc(S(=O)(=O)N(Cc2ccccc2)[C@H]2CCC[C@@H]2N(Cc2cncn2C)c2ccc(C#N)cc2)c1` (racemic): the EC50 with Plasmodium falciparum [1] was found to be 3.1 µM; in the test with Plasmodium falciparum [4], 2.35 µM. Besides, the figures for the inhibition with Plasmodium falciparum [2] and in the test on Plasmodium falciparum [3] were 20% and 42%, respectively.
`Cn1cnc(S(=O)(=O)N(CC2CCN(C(=O)OC(C)(C)C)CC2)[C@@H]2CC[C@@H](N(Cc3cncn3C)c3ccc(C#N)cc3)C2)c1` (racemic): in the test on Plasmodium falciparum [1], the EC50 is 0.31 µM. This molecule also registered an IC50 in test [6] of 0.0031 µM. Also, the inhibition in the test on Plasmodium falciparum [2] turned out to be 86%; with Plasmodium falciparum [3], 97%.
In the case of `Cc1ccccc1CN(CCN(Cc1cncn1C)c1ccc(C#N)cc1)S(=O)(=O)c1cn(C)cn1`, the inhibition with Plasmodium falciparum [2] was 95%; with Plasmodium falciparum [3], 99%.
In the case of `Cn1cnc(S(=O)(=O)N(CCCN(Cc2cncn2C)c2ccc(C#N)cc2)CC2CCN(c3ncccn3)CC2)c1`, the inhibition is 62% in the test on Plasmodium falciparum [2] and 93% with Plasmodium falciparum [3].
Regarding `Cn1cnc(S(=O)(=O)N(CC2CCN(c3ncccn3)CC2)[C@H]2CC[C@@H](N(Cc3cncn3C)c3ccc(C#N)cc3)C2)c1` (racemic), the EC50 in the test on Plasmodium falciparum [1] was 0.6 µM; in the test on Plasmodium falciparum [4], 0.72 µM. The inhibition with Plasmodium falciparum [3] came to 6%.
`Cn1cnc(S(=O)(=O)N(CCCN(Cc2cncn2C)c2ccc(C#N)cc2)CC2CCN(C(=O)OC(C)(C)C)CC2)c1`: in test [6], the IC50 is 0.001 µM. Besides, the figures for the inhibition in the test with Plasmodium falciparum [2] and in the test with Plasmodium falciparum [3] were 73% and 94%, respectively.
For the molecule `Cn1cnc(S(=O)(=O)N(CCCN(Cc2cncn2C)c2ccc(C#N)cc2)Cc2ccccc2)c1`, the figures for the inhibition in the test on Plasmodium falciparum [2] and with Plasmodium falciparum [3] were 16% and 71%, respectively. Further, the EC50 with Plasmodium falciparum [4] was 2.65 µM.
